FXN GAA850 act: frataxin GAA850 promoter activation | HEK293 lucGAA850 FXN promoter luciferase reporter, 24 h; percent of 10 µM SAHA response | activation, % at 6 µM | hit rate 0.56% among 360,000 | AID 540364;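 active = activation above the average of all compounds screened plus 3 SD, cutoff fixed separately per campaign, cut at about 7.5% in these data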;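 note: 0% = DMSO wells and 100% = 10 µM SAHA wells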
APJ antagonist: antagonists of human APJ apelin receptor; P35414; CHO-K1 APJ beta-arrestin complementation, luminescence; inhibition, % at 20 µM; hit rate 0.32% among 330,000; AID 2521;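 active = inhibition above about 40% at 20 µM, limit read from the data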;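 note: cells challenged with 10 nM apelin-13 agonist together with compound; plate controls were apelin-13 plus DMSO wells for no effect and DMSO wells lacking apelin-13 for full effect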
CCR6 antagonist: blocks CCL20-driven beta-arrestin recruitment at human CCR6. P51684. inhibition, % at 20 µM. AID 493098. hit rate 0.49% among 340,000. CHO-K1 CCR6 PathHunter beta-arrestin, luminescence, CCL20-stimulated;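 active = compounds whose inhibition of the agonist-driven luminescence signal at 20 µM reaches about 50%, limit read from the data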;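 note: cells stimulated with CCL20 at 14 nM final; plate controls were DMSO with CCL20 for no effect and DMSO without agonist for full effect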
APJ agonist: APJ receptor agonism | CHO-K1 APJ PathHunter beta-arrestin, luminescence; 0% DMSO wells, 100% apelin | activation, % at 20 µM | hit rate 0.11% among 330,000 | AID 2520;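 active = activation more than six SD over the plate average, tested at 20 µM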;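 note: 0% = DMSO alone and 100% = apelin-13 at 10 nM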
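Material: CHO-K1 APJ beta-arrestin complementation cell line; Input: cell density 1000 per well; Incubation: compound stimulation 90 min at 25 °C, detection 60 min; Signal: luminescence from split beta-galactosidase complementation, Galacton Star/Emerald II substrate; Controls: DMSO-only wells as negative, 10 nM Apelin-13 as positive control.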
EBI2 block: blocks human EBI2 receptor beta-arrestin signaling | P32249 | EBI2 beta-arrestin recruitment, luminescence, 7a,25-OHC stimulated | inhibition, % at 5 µM | hit rate 0.81% among 360,000 | AID 651636; in the data active = inhibition above about 38%;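 note: enzyme fragment complementation signal reports receptor beta-arrestin coupling in cells; 0% = agonist plus DMSO wells and 100% = wells without agonist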
Target sequence (P32249 whole entry, looked up, the tested form may be a part): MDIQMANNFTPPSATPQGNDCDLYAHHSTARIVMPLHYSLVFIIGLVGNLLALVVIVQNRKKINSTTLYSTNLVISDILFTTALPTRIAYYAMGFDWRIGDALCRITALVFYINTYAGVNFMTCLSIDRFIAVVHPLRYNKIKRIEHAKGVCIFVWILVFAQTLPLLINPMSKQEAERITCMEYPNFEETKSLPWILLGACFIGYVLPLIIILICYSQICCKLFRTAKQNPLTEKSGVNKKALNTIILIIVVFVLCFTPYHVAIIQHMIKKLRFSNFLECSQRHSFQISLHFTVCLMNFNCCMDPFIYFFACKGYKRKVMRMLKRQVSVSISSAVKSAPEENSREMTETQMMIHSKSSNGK
CXCR6 block: blocks human CXCR6 beta-arrestin recruitment | inhibition, % at 20 µM | O00574 | CHO-K1 PathHunter CXCR6 beta-arrestin, luminescence | AID 602244 | hit rate 0.36% among 360,000; in the data active = inhibition above about 34%, passing the limit was not always enough;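 note: antagonist mode with CXCL16 agonist at 10 nM final; 0% = 10 nM CXCL16 with DMSO and 100% = unstimulated wells without agonist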
EBI2 antag conf: confirmation of human EBI2 receptor antagonists; shares compounds with EBI2 block; EBI2 beta-arrestin luminescence, 7a,25-OHC antagonism; inhibition, % at 5 µM; hit rate 29% among 2,400; AID 651997;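 active = inhibition of at least 50%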
EBI2 ag: counter-screen for EBI2 antagonists: EBI2 agonist activity; shares compounds with EBI2 block; EBI2-expressing cells, agonist mode, luminescence, 60 min; 0% vehicle, 100% 7α,25-dihydroxycholesterol control; activation, % at 5 µM; 2,400 tested, under 10 active; AID 652000;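 active = activation of at least 50%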
bGal cs: beta-galactosidase inhibition counter-screen; hit rate 1% among 2,400; shares compounds with EBI2 block; inhibition, % at 5 µM; purified beta-galactosidase, luminescent Galacton Star, 15 min;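 active = replicate-average signal at least 3 plate SD below neutral wells, shown as high inhibition, flagging enzyme-inhibiting false positives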;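 note: 0% = DMSO wells with enzyme and 100% = wells lacking enzyme; higher means stronger loss of beta-gal luminescence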
* = called active by the depositor; · = no result shown; ! = a repeat was not active. The list is not random: actives were taken first. Their share in the collection is about 2%.

SMILES | FXN GAA850 act | APJ antagonist | CCR6 antagonist | APJ agonist | EBI2 block | CXCR6 block | EBI2 antag conf | EBI2 ag | bGal cs
CC1(C(=O)NS(=O)(=O)c2ccc(F)cc2F)CCN1C(=O)CC1CCCCC1 (centres undefined) | 0 | · | · | · | 0 | -2 | · | · | ·
COc1ccc(OCC(=O)N2c3ccc(C)cc3C3CN(C)CCC32)cc1 (centres undefined) | 2 | -6 | 7 | -3 | 9 | -10 | · | · | ·
COC(=O)c1cc(=O)n(CCc2ccccc2)c(=Nc2ccc(F)cc2)s1 | 0 | 12 | 26 | -2 | 36 | 10 | · | · | ·
CC(C)C[C@@H](CN1CCC[C@@H]1CN1C(=S)NC[C@@H]1Cc1ccc(O)cc1)N1C[C@H](Cc2ccc(O)cc2)N(CC2CCCCCC2)C1=S | · | · | · | · | 85* | -6 | 47 | 0 | -15
O=[N+]([O-])c1ccc2c(c1)-c1ccccc1C2=NO | -3 | · | 14 | · | -51 | -17 | · | · | ·
CN(C)C(CNC(=O)C1CCN(C(=O)/C=C/c2ccccc2)CC1)c1ccccc1 (centres undefined) | -1 | 18 | 14 | 1 | 72* | -4 | 42 | 1 | 3
COc1ccc([C@H]2CC(=O)C=C(c3cccc(Br)c3)C2)cc1 | 0 | 8 | 19 | -3 | 41 | 2 | · | · | ·
C[C@H]1CN([C@@H](C)CO)C(=O)CCCn2nncc2CO[C@@H]1CN(C)S(=O)(=O)c1ccc(-c2ccccc2)cc1 | -2 | · | · | · | -1 | 9 | · | · | ·
COc1ccc(C2CCCN2C(=O)Nc2ccc(Cl)cc2)cc1OC (centres undefined) | 2 | 0 | 11 | -2 | 59* | -6 | 49 | 1 | 6
Cc1cccc(-n2c(=O)c3ccccc3n3c(=S)[nH]nc23)c1C | -1 | 8 | 8 | -1 | -5 | 10 | · | · | ·
COc1ccccc1N1CCN(C(=S)NC(=O)/C=C/c2ccc(F)cc2)CC1 | 2 | 4 | 14 | -5 | 54* | 5 | 35 | 0 | 9
COc1ccc2c(CN(Cc3ccccc3)Cc3ccccc3)cc(=O)oc2c1 | · | · | · | · | 52* | 6 | 21 | -1 | -13
CCCc1ccc(Oc2coc3cc(OCC(=O)Nc4ccccc4C)ccc3c2=O)cc1 | -2 | 2 | 4 | 0 | 38 | -12 | · | · | ·
Cn1ncc2cc3c(Nc4ccc(Cl)cc4)cccc3nc21 | · | · | · | · | 4 | 2 | · | · | ·
Cc1ccc(/C=C/C(=O)NN2CCN(C)CC2)cc1 | 1 | 8 | 2 | -1 | 64* | -2 | 39 | -1 | -7
CN(CC(=O)NCc1cccs1)CC(=O)Nc1ccccc1Cl | 1 | · | · | · | -3 | -5 | · | · | ·
COc1cc2c(cc1NC(=S)NC(=O)/C=C/c1ccco1)oc1ccccc12 | 0 | 13 | 10 | -5 | 55* | -3 | 51* | -2 | -16
COCCOC(=O)c1c(NC(=O)CNC2CCCc3ccccc32)sc(C(N)=O)c1C (centres undefined) | 5 | -25 | 10 | -1 | 82* | 5 | 42 | -2 | -6
CC(=O)Nc1ccc(NC(=O)c2ccc(-c3ccnn3C)c3ccoc23)cc1 | -6 | · | · | · | -26 | 2 | · | · | ·
Cc1ccc(-n2nnnc2-c2ccccc2Br)cc1 | -2 | -5 | -1 | 0 | 38* | 2 | 45 | -2 | -17
Cc1nn(C)c(C)c1S(=O)(=O)N(CC(=O)NC1CCCCCC1)c1ccc(C(C)C)cc1 | 2 | 3 | 12 | 0 | 7 | 3 | · | · | ·
CCCCCCSc1ccc(-c2nc3ccc(C)cn3c2NCc2ccccc2)cc1OC | 3 | -3 | 43 | -9 | 72* | 20 | 44 | 1 | 2
